In paper PMC4252766 (FEBS letters, 2014):

How the values were obtained:
BRPF1 bromodomain [1] = assay: X-ray crystallography of BRPF1 bromodomain with histone peptides; assay type: binding, human; details: co-crystal structures PDB 4QYL (H2AK5ac) and 4QYD (H4K12ac)
Outline: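 E. coli-expressed BRPF1 bromodomain (residues 629–742), gel-filtered into 20 mM Tris pH 8.0, 150 mM NaCl, 1 mM DTT; 2.3 mM protein + 5 mM peptide; drops at 4°C. H2AK5ac: 0.2 M NH₄SO₄, 0.1 M MES pH 6.5, 30% PEG MME 5,000, seeding, 1% propylene glycol. H4K12ac: 0.1 M HEPES pH 7.5, 10% PEG 6,000, 5% MPD. Flash-cooled, 100 K.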

BRPF1 bromodomain [2] = details: ref [31]; cited from earlier work

Row | binding by x-ray crystallography (BRPF1 bromodomain [1]) | Substance | histone ligand preference (BRPF1 bromodomain [2])
1 | bind | GKGGKGLG Kac GGAKR [H4K12ac] | preferentially binds
2 | bind | SGRG Kac QGGKARA [H2AK5ac] | preferentially binds
